SENP8 block-1: blocks the human protease SENP8. Q96LD8. purified SENP8, Z-RLRGG-aminoluciferin cleavage, luminescence. inhibition, % at 10 µM. 330,000 compounds, 1.2% hits. AID 2540; in the data active = inhibition above about 50%
Target sequence (Q96LD8 whole entry, looked up): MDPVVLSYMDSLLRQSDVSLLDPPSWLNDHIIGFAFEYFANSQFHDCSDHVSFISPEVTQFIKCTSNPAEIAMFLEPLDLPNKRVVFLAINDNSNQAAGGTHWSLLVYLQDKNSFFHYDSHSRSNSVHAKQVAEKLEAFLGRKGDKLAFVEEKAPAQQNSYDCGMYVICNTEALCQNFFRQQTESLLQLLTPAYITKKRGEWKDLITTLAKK
SENP8 block-2: blocks human SENP8 cleavage of Nedd8 substrate | Q96LD8 | recombinant SENP8, Nedd8 substrate fluorescence | inhibition, % at 20 µM | 360,000 compounds, 0.64% hits; in the data active = inhibition mostly above about 40%, no sharp cut-off; inactive = mostly below about 27%
SENP6 block: SENP6 protease inhibition; Q9GZR1; Recombinant SENP6 catalytic domain, aminoluciferin luminescence; inhibition, % at 10 µM; 330,000 compounds, 1.8% hits; AID 2599;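 active = inhibition above about 50% at the single tested dose, limit read from the data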
Platelet DG rel: platelet dense granule release activity | human platelet-rich plasma, SFLLRN dense granule ATP release, luminescence | inhibition, %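 (compounds screened at 7.5 µM in platelet-rich plasma)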 | 300,000 compounds, 0.22% hits | AID 1663;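 active = mean replicate score, as percent of positive control, at or above 50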
SENP7 block: SENP7 protease inhibition. Q9BQF6. recombinant SENP7, Z-RLRGG-aminoluciferin luminescence, 40 min. inhibition, % at 5 µM. 330,000 compounds, 1.5% hits;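 active = inhibition above about 50% at the single test dose, limit read from the data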
Target sequence (Q9BQF6 706-1050 limits assumed): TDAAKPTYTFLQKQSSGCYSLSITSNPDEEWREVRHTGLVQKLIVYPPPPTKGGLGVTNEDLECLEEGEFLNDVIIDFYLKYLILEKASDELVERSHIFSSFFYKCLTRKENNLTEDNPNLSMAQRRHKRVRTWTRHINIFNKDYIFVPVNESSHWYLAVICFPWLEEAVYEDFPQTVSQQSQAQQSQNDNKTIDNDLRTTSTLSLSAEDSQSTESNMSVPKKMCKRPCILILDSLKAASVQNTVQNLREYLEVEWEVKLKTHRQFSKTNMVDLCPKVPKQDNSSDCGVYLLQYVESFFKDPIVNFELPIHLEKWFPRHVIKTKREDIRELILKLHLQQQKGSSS
SENP1 FRET inh: blocks the human SENP1 SUMO protease catalytic domain; recombinant SENP1 catalytic domain, CyPet-SUMO1-YPet FRET cleavage; inhibition, % at 10 µM; 360,000 compounds, 0.21% hits; AID 624204;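 active = inhibition at least 30% at 10 µM, raw YFP signal under a set limit, fluorescence ratio 0.5 to 1.5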
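Assay system: hSENP1 catalytic domain, recombinant. Amount: SENP1 enzyme, 20 pM final. Schedule: 50 min reaction, RT, dark. Technique: FRET, CFP and YFP emission. Control set: no-enzyme wells low, DMSO-plus-enzyme wells high control.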
Of the large screens only hits and unclear results are named; the others gave an inactive call. This is a sample that favours compounds with a hit; in the whole collection about 2.6% have one here.

CC/C(C)=N\N=C\c1c(O)n(CC)c2cc(C3=NNC(=O)CC3)ccc12	Platelet DG rel 75
Nc1nccc(/C=C/c2c(Cl)cccc2Cl)n1	none
O=C(CNC(=O)C1CC(=O)N(c2cccc3ccccc23)C1)Nc1ccccc1Br (stereo unspecified)	none (no result: Platelet DG rel)
COC1=C(N)C(=O)c2nc(C)ccc2C1=O	SENP8 block-2 99 (no result: SENP8 block-1, SENP6 block, Platelet DG rel, SENP7 block)
C=C(C(=O)c1ccccc1)C(NC(C)(C)C)c1ccccc1 (stereo unspecified)	none (no result: SENP8 block-1, SENP6 block, Platelet DG rel, SENP7 block)
CCCS(=O)(=O)NC(=O)C1(C)CCCN(C(=O)c2oc3ccccc3c2C)C1 (stereo unspecified)	none (no result: SENP8 block-1, SENP6 block, Platelet DG rel, SENP7 block)
Cc1nn(-c2ccccc2)c(N2CCCC2)c1/C=N/Nc1ccc(S(N)(=O)=O)cc1[N+](=O)[O-]	SENP8 block-2 48
Cc1ccc2nc(-c3cc(N)cc(N)c3)oc2c1	none
CC12CC3CC(C)(C1)CC(C(=O)Nc1nncs1)(C3)C2	none
O=C1c2ccccc2C(=O)c2c1cccc2N1CCOCC1	SENP8 block-2 43
O=C(Nc1ccc(N2CCCC2)cc1)C(Cl)c1ccccc1 (stereo unspecified)	SENP6 block 66
COC(=O)c1cc(-c2ccc(OC)c(OC)c2)n[nH]1	none
Cc1nn(-c2ccccc2)c(Cl)c1C(=O)OCC(=O)NCCc1ccc(S(N)(=O)=O)cc1	none (no result: Platelet DG rel)
Nc1ccc(-c2nc3ccc(C(=O)O)cc3s2)cc1	none (no result: SENP8 block-1, SENP6 block, SENP7 block)
Cc1ccc(N/N=C/c2ccncc2)cc1	none
Cc1nc(-c2ccccc2)sc1-c1ccn[nH]1	SENP6 block 61, SENP7 block 56
Nc1ccc(Nc2ccccc2)c(Cl)c1	none
Cc1nn(Cc2c(F)c(F)c(F)c(F)c2F)c(C)c1NC(=O)c1nn(C)c(C)c1Br	none
COc1cccc(C(N)=O)c1	none
O=c1cc(-c2ccc(O)cc2)oc2c(O)c(O)c(O)c(O)c12	SENP8 block-2 71 (no result: Platelet DG rel)
CN(C)CCNc1ccc(CO)c2sc3ccc(O)cc3c(=O)c12	SENP8 block-2 45 (no result: SENP8 block-1, SENP6 block, Platelet DG rel, SENP7 block)
N#Cc1cnn2cc(-c3ncc(C(F)(F)F)cc3Cl)cnc12	none
CN1CCN(Cn2cc(/C=C/C(=O)c3ccccc3)c3ccccc32)CC1	SENP6 block 58.6
CN(/N=C/c1ccc2c(c1)OCO2)c1ccccc1	SENP8 block-1 64, SENP6 block 63, SENP7 block 57
CC1OC2CC(=O)OC2C2=C1C(=O)c1c(O)cccc1C2=O (stereo unspecified)	SENP8 block-2 99 (no result: SENP8 block-1, SENP6 block, Platelet DG rel, SENP7 block)
Cc1ccc2oc(/N=C(\N)NC(=O)C(C)(C)C)nc2c1	SENP7 block 65
CN(C)CCOC(=O)C1(c2ccccc2)CCCC1	Platelet DG rel 66
CCOc1cc(N2CCOCC2)c(OCC)cc1NC(=O)c1cnccn1	SENP8 block-2 32 (no result: Platelet DG rel)
O=C(Nc1ccccc1N1CCCC1)c1cc2ccccc2o1	SENP6 block 63
CCc1cc(C(=O)NC2CCCN(Cc3ccccc3F)C2)n(C)n1 (stereo unspecified)	none
N#C/C(=C\c1ccc(O)c(O)c1)C(=O)Nc1ccccc1	SENP8 block-1 71, SENP6 block 79 (no result: Platelet DG rel)
O=C(O)c1ccc(CSC2CCCCC2)cc1	SENP8 block-1 51, SENP6 block 58
COc1ccccc1C(=O)NCCN1CCN(C(=O)c2ccccc2OC)CC1	none
CCOC(=O)CC1c2nc3ccccc3cc2CN1C(=O)OCC (stereo unspecified)	none (no result: SENP8 block-1, SENP6 block, Platelet DG rel, SENP7 block)
O=[N+]([O-])c1cc2c(cc1C=Nc1ccccc1)OCO2	SENP6 block 57
Nc1nc(-c2ccccc2)c(N=Nc2cccnc2)s1	SENP8 block-2 48
CCc1ccc(C(=O)COC(=O)c2ccccc2OC)cc1	SENP8 block-1 82, SENP6 block 89, SENP7 block 91
CC(C)(C)NC(=O)C(CCc1ccccc1)n1c(=O)c(-c2cc3ccccc3[nH]2)nc2ccccc21 (stereo unspecified)	none (no result: SENP8 block-1, SENP6 block, Platelet DG rel, SENP7 block)
COc1cccc(CNC(=O)c2cc(S(=O)(=O)N3CCOCC3)cn2C)c1	Platelet DG rel 51.1
CC1(C)Cc2ccccc2C2CC(O)C(=O)N21 (stereo unspecified)	SENP8 block-2 40
Cc1nc2c(OCc3ccccc3)cccn2c1N(C)C(=O)C1CCCCC1	none (no result: SENP8 block-1, SENP6 block, Platelet DG rel, SENP7 block)
CCCNC(=O)C(Cc1ccc(C(F)(F)P(=O)(OCC)OCC)cc1)NC(=O)c1ccc(C#N)cc1 (stereo unspecified)	none (no result: Platelet DG rel)
Cc1ccc(S(=O)(=O)N(CC(=O)N(C(C)C)C(C)C)C(=O)N2CCN(C)CC2)cc1	none
CCOc1ccc(C=NNc2ccc(S(=O)(=O)Nc3ccccc3C(=O)O)cc2[N+](=O)[O-])cc1OC	SENP8 block-2 52 (no result: Platelet DG rel)
O=c1[nH]c2c(s1)C=Nc1ccccc1N2	Platelet DG rel 77
Nc1ccccc1Nc1ccccc1	SENP1 FRET inh 49
COc1ccc(CNC(=O)c2cc(S(=O)(=O)N3CCOCC3)cn2C)cc1	none
C/C(=N\OC(=O)c1ccc(F)cc1)c1ccc(F)c(F)c1	SENP8 block-1 73, SENP6 block 80, SENP7 block 92
CCC1(c2ccc(F)cc2)NC(=O)N(CC(=O)Nc2cccc(S(=O)(=O)N3CCOCC3)c2)C1=O (stereo unspecified)	none (no result: SENP8 block-1, SENP6 block, Platelet DG rel, SENP7 block)
Cc1ccc(C(=O)NCC(=O)OCN2C(=O)c3ccccc3C2=O)cc1C	none (no result: Platelet DG rel)
COc1cc(C=NNc2ccc(S(=O)(=O)Nc3ccccc3C(=O)O)cc2[N+](=O)[O-])ccc1O	SENP8 block-2 46 (no result: Platelet DG rel)
CCOc1ccc(NC(=O)c2cc3ccccc3cc2O)cc1	SENP7 block 68
N/C(=N\OC(=O)c1ccc(F)cc1)c1ccc(Br)cc1	none
CC1(C(=O)NS(=O)(=O)c2cccs2)CCN1C(=O)C1CC1 (stereo unspecified)	none (no result: SENP8 block-1, SENP6 block, Platelet DG rel, SENP7 block)
O=C(NN=C(Cc1ccccc1)Cc1ccccc1)C1CC1	none
COc1ccc(Cl)cc1C(=O)NC1CC(C)(C)NC(C)(C)C1	none (no result: SENP8 block-1, SENP6 block, Platelet DG rel, SENP7 block)
COc1ccccc1N=Nc1ccc(O)c2ncccc12	SENP8 block-2 87, SENP6 block 65
NC(=O)c1ccccc1-c1nc(-c2ccccc2)no1	none
Cc1ccc2c(c1)/C(=N/OC(=O)c1ccc(F)cc1)CCS2	none
O=C(Cc1ccccc1)NC1(Cc2ccc(O)cc2)CCCCC1	none
COc1cc(C(c2sc3nc(C)nn3c2O)N2CCOCC2)cc(OC)c1OC (stereo unspecified)	Platelet DG rel 67
CCOC(=O)c1cc2c(=Cc3ccc(N(C)C)cc3)c3ccccc3n2[n+]1C	SENP8 block-2 91 (no result: SENP8 block-1, SENP6 block, Platelet DG rel, SENP7 block)
COc1ccc(NC(=O)C2CCCO2)cc1 (stereo unspecified)	none
O=[N+]([O-])c1cccc(-c2ccc(C(=S)N3CCN(c4ccccc4)CC3)o2)c1	SENP8 block-2 32
CCOC(=O)N=Nc1c2ccccc2c2nc3no[nH]c3nc12	SENP8 block-2 94, SENP6 block 62
CCOC(=O)c1nnn(-c2ccc(OC)cc2)c1N	none (no result: Platelet DG rel)

Screening data from PubChem BioAssay.
